Assay results published in ChEMBL document CHEMBL4665801, “Pyrazole-Based Lactate Dehydrogenase Inhibitors with Optimized Cell Activity and Pharmacokinetic Properties” (J Med Chem, 2020).
Active and inactive are the calls of the source. The rule behind the calls is not given here.

Legend:
[1] = Oral bioavailability in CD-1 mouse at 50 mg/kg and measured up to 24 hrs by LC/MS-MS analysis; assay type: ADME, organism-based; settings: in vivo
In short: (§1)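 Male CD1 mice, about 6–8 weeks old and 20–30 g, were dosed PO at 40 or 50 mg/kg in 0.1 M NaOH in PBS, pH 7–8.5, prepared the same day. Three mice per cohort. Dorsal metatarsal vein blood was collected into heparin at 15, 30 min and 1, 2, 4, 8, 12, 24 h. Plasma was spun at 4 °C, frozen at –75 °C and quantified by LC–MS/MS.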

[2] = AUClast in CD-1 mouse at 50 mg/kg, po and measured up to 24 hrs by LC/MS-MS analysis; assay type: ADME, organism-based; parameters: route oral, dose 50 mg/kg, time <=24; settings: in vivo; in short: as §1
[3] = Cmax in CD-1 mouse at 50 mg/kg, po and measured up to 24 hrs by LC/MS-MS analysis; assay type: ADME, organism-based; parameters: route oral, dose 50 mg/kg, time <=24; settings: in vivo; in short: as §1
[4] = Terminal half life in CD-1 mouse at 10 mg/kg, iv and measured up to 24 hrs by LC/MS-MS analysis; assay type: ADME, organism-based; settings: in vivo
In short: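 Male CD1 mice, about 6–8 weeks old and 20–30 g, received 10 mg/kg IV in 0.1 M NaOH in PBS adjusted to pH 7–8.5, made fresh on the day of dosing. Three mice per cohort. Blood was taken from the dorsal metatarsal vein at 5, 15, 30 min and 1, 2, 4, 8, 12, 24 h into heparin tubes. Plasma was spun at 4 °C, stored at –75 °C and analysed by LC–MS/MS. For IV dosing Cmax = C0.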

[5] = Half life in mouse plasma; assay type: ADME, cell-free
In short: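 Stability in mouse plasma was followed at five time points, with T1/2 derived from parent remaining.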

[6] = biological target: T1, L-lactate dehydrogenase A chain (Homo sapiens, UniProt P00338); assay: Inhibition of LDHA in human MIA PaCa-2 cells assessed as decrease in lactate production incubated for 2 hrs by lactate oxidase-coupled fluorescence based assay; assay type: cell-based
[7] = biological target: T1, L-lactate dehydrogenase A chain; assay: Inhibition of LDHA in human A673 cells assessed as decrease in extracellular acidification rate at 0.5 to 5 uM preincubated for 1 hr followed by glucose/oligomycin/2-DG addition at 48 mins by seahorse XF GST based assay; assay type: cell-based; settings: dose microM 0.5-5, time 108.0 min
In short: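 A673 cells in DMEM with 10% FBS were plated 24 h ahead, then switched to Seahorse basic DMEM with 2 mM glutamine, pH 7.4, and held 1 h at 37 °C without CO2. ECAR was recorded after inhibitor injection at increasing concentrations. At 48 min, glucose (10 mM final), oligomycin (1 μg/mL final) and 2-DG (50 mM final) were injected in sequence.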

[8] = Half life in human liver microsomes at 1 uM in presence of NADPH by LC-MS/MS; assay type: ADME, Microsome
In short: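 Time-course stability in human or mouse liver microsomes, or mouse hepatocytes, in the presence of NADPH and UDPGA. Parent compound was monitored at five time points to derive T1/2.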

Cytochrome P450 2C8 = biological target: T2, Cytochrome P450 2C8 (Homo sapiens, UniProt P10632); assay: Inhibition of CYP2C8 (unknown origin) assessed as inhibitory concentration; assay type: ADME
T2 sequence (P10632 whole entry): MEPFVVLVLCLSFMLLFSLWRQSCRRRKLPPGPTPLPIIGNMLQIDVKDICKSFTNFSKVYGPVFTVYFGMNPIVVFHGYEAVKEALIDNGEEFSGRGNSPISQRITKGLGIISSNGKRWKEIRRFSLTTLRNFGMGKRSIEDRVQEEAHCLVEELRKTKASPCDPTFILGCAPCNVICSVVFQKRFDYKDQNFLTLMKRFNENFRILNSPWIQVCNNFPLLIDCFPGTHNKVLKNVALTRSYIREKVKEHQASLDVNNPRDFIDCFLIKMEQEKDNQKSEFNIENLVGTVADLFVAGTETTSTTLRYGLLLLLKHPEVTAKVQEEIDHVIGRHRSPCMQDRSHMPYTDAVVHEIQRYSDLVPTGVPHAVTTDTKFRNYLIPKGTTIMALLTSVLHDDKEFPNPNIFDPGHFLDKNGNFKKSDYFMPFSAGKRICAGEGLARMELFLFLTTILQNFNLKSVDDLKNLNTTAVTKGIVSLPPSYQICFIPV

Cytochrome P450 2B6 = biological target: T3, Cytochrome P450 2B6 (Homo sapiens, UniProt P20813); assay: Inhibition of CYP2B6 (unknown origin) assessed as inhibitory concentration; assay type: ADME
T3 sequence (P20813 whole entry): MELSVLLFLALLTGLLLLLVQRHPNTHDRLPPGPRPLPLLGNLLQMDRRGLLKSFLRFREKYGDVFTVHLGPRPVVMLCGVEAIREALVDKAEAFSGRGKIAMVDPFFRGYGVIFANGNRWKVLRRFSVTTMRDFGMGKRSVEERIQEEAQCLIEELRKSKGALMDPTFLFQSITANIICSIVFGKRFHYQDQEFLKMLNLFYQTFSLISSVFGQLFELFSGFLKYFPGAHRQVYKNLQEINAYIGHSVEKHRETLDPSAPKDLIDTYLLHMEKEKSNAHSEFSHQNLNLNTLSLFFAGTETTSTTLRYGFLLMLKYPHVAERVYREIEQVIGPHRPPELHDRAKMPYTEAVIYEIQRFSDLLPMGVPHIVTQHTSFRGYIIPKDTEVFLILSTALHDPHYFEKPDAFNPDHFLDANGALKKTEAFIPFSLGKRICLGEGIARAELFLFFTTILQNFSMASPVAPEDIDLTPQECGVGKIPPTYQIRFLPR

[9] = Oral bioavailability in CD-1 mouse at 40 mg/kg and measured up to 24 hrs by LC/MS-MS analysis; assay type: ADME, organism-based; settings: in vivo
In short: (§2)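 Male CD1 mice, 6–8 weeks, about 20–30 g, three per cohort. Dosed PO at 40 or 50 mg/kg, or IV at 10 mg/kg for reference, in PBS with […] (pH 7–8). Dorsal metatarsal blood was taken into heparin at 15 min to 24 h (PO) or 5 min to 24 h (IV). Plasma was frozen and quantified by LC–MS/MS.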

[10] = AUC last in CD-1 mouse at 40 mg/kg, po and measured up to 24 hrs by LC/MS-MS analysis; assay type: ADME, organism-based; parameters: route oral, dose 40 mg/kg, time <=24; settings: in vivo; in short: as §2
[11] = Cmax in CD-1 mouse at 40 mg/kg, po and measured up to 24 hrs by LC/MS-MS analysis; assay type: ADME, organism-based; parameters: route oral, dose 40 mg/kg, time <=24; settings: in vivo; in short: as §2
[12] = Terminal half life in CD-1 mouse at 40 mg/kg, po and measured up to 24 hrs by LC/MS-MS analysis; assay type: ADME, organism-based; settings: in vivo; in short: as §2
CYP2C8 = biological target: T4, CYP2C8 (Homo sapiens, UniProt P10632); assay: Inhibition of CYP2C8 (unknown origin) at 10 uM relative to control; assay type: ADME
T4 sequence (P10632 whole entry): T2 sequence (P10632 whole entry)

CYP2B6 = biological target: T5, CYP2B6 (Homo sapiens, UniProt P20813); assay: Inhibition of CYP2B6 (unknown origin) at 10 uM relative to control; assay type: ADME
T5 sequence (P20813 whole entry): T3 sequence (P20813 whole entry)

CYP2C9 = CYP2C9 (Homo sapiens, UniProt P11712); assay: Inhibition of CYP2C9 (unknown origin) at 10 uM relative to control; assay type: ADME
Chain of CYP2C9 (P11712 whole entry): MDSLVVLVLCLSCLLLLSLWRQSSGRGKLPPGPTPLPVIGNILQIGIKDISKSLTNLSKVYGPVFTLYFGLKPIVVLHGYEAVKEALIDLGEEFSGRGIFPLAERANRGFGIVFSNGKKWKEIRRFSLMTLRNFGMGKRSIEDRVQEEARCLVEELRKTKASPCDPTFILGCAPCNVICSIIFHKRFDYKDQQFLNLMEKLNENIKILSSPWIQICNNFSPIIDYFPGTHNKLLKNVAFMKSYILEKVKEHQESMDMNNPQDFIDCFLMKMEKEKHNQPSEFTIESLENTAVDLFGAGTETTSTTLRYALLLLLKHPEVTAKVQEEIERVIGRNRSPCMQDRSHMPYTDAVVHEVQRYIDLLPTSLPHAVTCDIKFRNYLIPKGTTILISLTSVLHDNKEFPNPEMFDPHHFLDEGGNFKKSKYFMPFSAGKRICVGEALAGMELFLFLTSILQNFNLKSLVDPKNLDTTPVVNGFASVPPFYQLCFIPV

Compound | F [1] | AUClast [2] | Cmax [3] | beta t1/2 [4] | t1/2 [5] | IC50 [6] | inhibition [7] | half-life at 1 µM [8] | INH (Cytochrome P450 2C8) | INH (Cytochrome P450 2B6) | F [9] | AUClast [10] | Cmax [11] | beta t1/2 [12] | inhibition at 10 µM (CYP2C8) | inhibition at 10 µM (CYP2B6) | inhibition at 10 µM (CYP2C9)
Cc1ccc(C#Cc2cccc(-c3nn(-c4nc(C(=O)O)cs4)c(CC4CC4)c3Cc3ccc(S(N)(=O)=O)c(F)c3)c2)s1 | 64% | 53540 ng·h/mL | 8830 ng/mL | 5.3 h | > 4 h | 367 nM | Active | > 2 h | 7.5 µM | 14 µM |  |  |  |  |  |  | 
Cc1ccc(C#Cc2cc(-c3nn(-c4nc(C(=O)O)cs4)c(CC4CC4)c3Cc3ccc(S(N)(=O)=O)c(F)c3)ccc2F)s1 |  |  |  | 5.2 h | > 4 h | 403 nM | Active | > 2 h |  |  | 73.8% | 31390 ng·h/mL | 5260 ng/mL | 2.78 h | 80% | 46% | 45%
